Bioassay records as filed in PubChem.
The entries come from a sample that favours hits as a whole.
GSH bead fluor = compound fluoresces at 488/530 nm on GSH beads; GSH beads flow cytometry, compound fluorescence 488/530 nm; active compounds read high; fluorescence (KMESF) at 10 µM; hit rate 0.25% among 190,000; AID 1776; in the data active means fluorescence above about 89;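 further: glutathione beads carrying GST-tagged Bcl family fusion proteins plus one bare bead set; values are compound well signal with DMSO vehicle wells as background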
PKD1 kinase inh = inhibitors of human PKD1 kinase. Q15139. PKD1 kinase fluorescence polarization assay. inhibition, % (test concentration not listed). hit rate 0.056% among 200,000
Avidin fluor = compound fluoresces at 488/530 nm on avidin beads. compound fluorescence 488/530 nm, flow cytometry; active compounds read high. fluorescence (KMESF) at 10 µM. hit rate 0.38% among 220,000. AID 1775; in the data active means fluorescence above about 47
ABCG2 block = blocks JC-1 efflux by human ABCG2 transporter. IgMXP3 cells, flow cytometry. hit rate 0.1% among 190,000. Q9UNQ0. inhibition, % at 6.6 µM;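 active means inhibition above 80%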;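 further: 0% = DMSO and 100% = nicardipine control wells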
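Read-out basis: Efflux inhibition in percent versus controls | Test system: ABCG2 IgMXP3 and barcoded ABCB1 CCRF-Adr cell mix | Quantity: 3 million cells/mL in well | Schedule: 10 min at 25 °C | Control set: Nicardipine as high control, DMSO as low control | Reagent: JC-1 as fluorescent efflux pump substrate | Signal: Flow cytometry of retained JC-1 fluorescence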
ABCB1 block = human ABCB1 inhibition, ABCG2 as counter-screen. CCRF-Adr cells, JC-1 efflux, flow cytometry. inhibition, % at 6.6 µM. hit rate 0.067% among 190,000. AID 1326; in the data active means inhibition above about 40%;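 further: 0% = vehicle and 100% = reference inhibitor; higher value means more JC-1 retained so stronger ABCB1 efflux block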
Target sequence (P08183 whole entry, looked up): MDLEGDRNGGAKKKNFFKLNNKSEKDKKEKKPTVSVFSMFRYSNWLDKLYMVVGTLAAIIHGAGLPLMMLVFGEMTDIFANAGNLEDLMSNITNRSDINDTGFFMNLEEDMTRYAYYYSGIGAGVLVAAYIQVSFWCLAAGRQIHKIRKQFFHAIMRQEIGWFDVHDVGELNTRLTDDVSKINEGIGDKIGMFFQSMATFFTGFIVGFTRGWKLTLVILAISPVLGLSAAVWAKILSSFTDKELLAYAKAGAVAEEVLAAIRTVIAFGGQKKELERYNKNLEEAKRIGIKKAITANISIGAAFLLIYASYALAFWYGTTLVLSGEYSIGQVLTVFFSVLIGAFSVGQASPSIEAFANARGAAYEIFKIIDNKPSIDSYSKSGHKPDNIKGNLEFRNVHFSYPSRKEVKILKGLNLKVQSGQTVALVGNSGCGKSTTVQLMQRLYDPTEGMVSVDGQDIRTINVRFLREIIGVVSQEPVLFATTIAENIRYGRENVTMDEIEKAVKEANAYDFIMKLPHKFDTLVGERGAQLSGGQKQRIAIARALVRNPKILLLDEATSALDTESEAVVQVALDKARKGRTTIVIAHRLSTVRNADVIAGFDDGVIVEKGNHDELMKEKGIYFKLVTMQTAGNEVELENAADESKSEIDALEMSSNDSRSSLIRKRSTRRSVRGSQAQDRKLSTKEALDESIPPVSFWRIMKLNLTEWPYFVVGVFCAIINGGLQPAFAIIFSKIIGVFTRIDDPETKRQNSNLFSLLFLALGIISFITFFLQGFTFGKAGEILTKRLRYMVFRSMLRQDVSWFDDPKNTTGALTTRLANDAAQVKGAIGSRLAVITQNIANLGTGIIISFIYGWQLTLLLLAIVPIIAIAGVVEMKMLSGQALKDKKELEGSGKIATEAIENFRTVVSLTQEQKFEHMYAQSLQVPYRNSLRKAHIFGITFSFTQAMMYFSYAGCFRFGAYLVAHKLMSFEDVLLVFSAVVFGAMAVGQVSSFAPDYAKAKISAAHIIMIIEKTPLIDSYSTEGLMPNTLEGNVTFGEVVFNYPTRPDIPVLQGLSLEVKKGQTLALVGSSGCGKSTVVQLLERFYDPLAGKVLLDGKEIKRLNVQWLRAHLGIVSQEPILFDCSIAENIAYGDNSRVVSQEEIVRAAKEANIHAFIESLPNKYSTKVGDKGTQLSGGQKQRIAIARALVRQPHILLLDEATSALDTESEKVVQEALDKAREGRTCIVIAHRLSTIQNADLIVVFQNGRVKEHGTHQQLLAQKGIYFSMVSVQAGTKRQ
L major viab = reduces viability of Leishmania major promastigotes. resazurin fluorescence viability. inhibition, % at 10 µM. hit rate 9% among 200,000. AID 1063;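 further: promastigotes grown with compound for 44 hours at 28 °C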
* marks the source's active call; other numbers are inactive results. Unless noted, no stated cut-off is given here; in the data, active means inhibition above about 50%; inactive means the rest.

For COc1ccc(C(=O)Nc2ccc(N3CCCC3)cc2)cc1 the results were GSH bead fluor 10, PKD1 kinase inh -3, Avidin fluor 20, ABCG2 block 2, ABCB1 block 0 and L major viab 92*.
Screening N#CCCN(Cc1cccnc1)S(=O)(=O)c1ccc(S(=O)(=O)N2CCCCCC2)cc1 returned GSH bead fluor 19, PKD1 kinase inh 7, Avidin fluor 20, ABCG2 block 1, ABCB1 block 1 and L major viab -5.
CC(C)N(Cc1ccccc1)CC(O)COc1ccc(S(=O)(=O)N2CCOCC2)cc1Cl (centres undefined) was read as GSH bead fluor 13, PKD1 kinase inh -2, Avidin fluor 11, ABCG2 block -3, ABCB1 block 0 and L major viab 100*.
For CCOc1ccc(C(=O)N/N=C/c2cccc3cccnc23)cc1 the results were GSH bead fluor 24, PKD1 kinase inh -12, Avidin fluor 5, ABCG2 block 3, ABCB1 block 0 and L major viab 98*.
`CC1CCN(CCCCOc2ccccc2-c2ccccc2)CC1` gave GSH bead fluor 5, PKD1 kinase inh -8, Avidin fluor 12, ABCG2 block 7, ABCB1 block 1 and L major viab 99*.
Screening CCCCCCN(C(=O)CCCCCN1C(=O)NC(c2ccccc2)C(C(=O)OCc2ccccc2)=C1C)C(C(=O)NCCCC)c1ccc(OCC(=O)OC)c(C(=O)OC)c1 (centres undefined) returned Avidin fluor 19.
For CN(C)CCCn1c(N)c(S(=O)(=O)c2ccccc2)c2nc3ccccc3nc21 the results were Avidin fluor 18.
For CN(C)c1ccc2nc3ccc(=[N+](C)C)cc-3sc2c1 the results were GSH bead fluor 9, PKD1 kinase inh 0, Avidin fluor 10, ABCG2 block -1, ABCB1 block -1 and L major viab 100*.
CCCN(CCC)CCCNc1ccc2nnc(-c3ccc(F)cc3)n2n1 was read as GSH bead fluor 24, PKD1 kinase inh 4, Avidin fluor 4, ABCG2 block 0, ABCB1 block 1 and L major viab 59*.
For CCOC(=O)/C=C1\SCC(=O)N1Cc1nnc(-c2ccccc2Br)o1 the results were GSH bead fluor 22, PKD1 kinase inh 5, Avidin fluor 50*, ABCG2 block 3, ABCB1 block 0 and L major viab 40.
CNC(=S)N1N=C(c2ccc(C)cc2)CC1c1ccc(Br)cc1 (centres undefined) was read as GSH bead fluor 16, PKD1 kinase inh 4, Avidin fluor 5, ABCG2 block 1, ABCB1 block 0 and L major viab 100*.
Screening CCOc1ccc(OCc2cccc(C(=O)Nc3ccc(CN4CCCCC4)cc3)c2)cc1 returned GSH bead fluor 6, PKD1 kinase inh -6, Avidin fluor 2, ABCG2 block 9, ABCB1 block 2 and L major viab 96*.
Screening CCOC(=O)N/N=C/c1c(F)cccc1F returned GSH bead fluor 11, PKD1 kinase inh -1, Avidin fluor 1, ABCG2 block 12, ABCB1 block 1 and L major viab 11.
Screening O=C(COC(=O)c1cnccn1)c1cccc([N+](=O)[O-])c1 returned Avidin fluor 5.
For COC(=O)c1cc2sccc2n1Cc1nc(-c2ccc(OC)cc2)oc1C the results were GSH bead fluor 5, PKD1 kinase inh 0, Avidin fluor 7, ABCG2 block 6, ABCB1 block 0 and L major viab 100*.
For COc1cccc(-n2c(CN3CCN(c4ccc(C)cc4)C(C)C3)nc3ccc([N+](=O)[O-])cc3c2=O)c1 (centres undefined) the results were GSH bead fluor 4, PKD1 kinase inh 0, Avidin fluor 13, ABCG2 block 19, ABCB1 block 7 and L major viab 92*.
`NNC(=O)c1ccc(COCC(F)(F)F)cc1` gave Avidin fluor 13.
Screening O=C(c1cccs1)N1CCc2ccccc2C1 returned GSH bead fluor 15, PKD1 kinase inh -5, Avidin fluor 11, ABCG2 block 6, ABCB1 block 0 and L major viab -5.
CCCN(CCC)S(=O)(=O)c1ccc(NC(=O)COc2ccccc2)cc1 was read as GSH bead fluor 15, PKD1 kinase inh 2, Avidin fluor 5, ABCG2 block 2, ABCB1 block 0 and L major viab 98*.
`Cc1c(Br)c([N+](=O)[O-])nn1CC(=O)Nc1ccc(C(C)C)cc1` gave GSH bead fluor 9, PKD1 kinase inh -3, Avidin fluor 14, ABCG2 block 4, ABCB1 block 0 and L major viab 20.
Cc1cc(N)n2nc(-c3ccccc3)cc2n1 was read as GSH bead fluor 7, PKD1 kinase inh -12, Avidin fluor 3, ABCG2 block 2, ABCB1 block 1 and L major viab 55*.
Screening CCCN(CCC)S(=O)(=O)c1ccc(NC(=O)Cc2cccs2)cc1 returned GSH bead fluor 52, PKD1 kinase inh 8, Avidin fluor 13, ABCG2 block 6, ABCB1 block -1 and L major viab 37.
Screening COC(=O)c1ccc(COc2ccccc2/C=C(\C#N)C(=O)Nc2c(C)cccc2C)cc1 returned GSH bead fluor 11, PKD1 kinase inh 10, Avidin fluor 4, ABCG2 block 9, ABCB1 block 3 and L major viab 98*.
`Cc1cc(NCCCN(C)C)n2nc(-c3cccs3)cc2n1` gave GSH bead fluor 39, PKD1 kinase inh -1, Avidin fluor 7, ABCG2 block 4, ABCB1 block 1 and L major viab 77*.
Screening O=C(O)CCn1c2c(c3ccccc31)CCCC2 returned GSH bead fluor 10, PKD1 kinase inh 6, Avidin fluor 8, ABCG2 block 0, ABCB1 block 0 and L major viab -6.
For O=C(Nc1ccccc1N1CCN(C(=O)c2ccccc2)CC1)c1cc2ccccc2o1 the results were GSH bead fluor 31, PKD1 kinase inh -2, Avidin fluor 12, ABCG2 block 59, ABCB1 block 19 and L major viab 21.
For O=[N+]([O-])c1ccc(OCCN2CCNCC2)cc1 the results were GSH bead fluor 26, PKD1 kinase inh 2, Avidin fluor 10, ABCG2 block 1, ABCB1 block 0 and L major viab 99*.
For Cc1onc(-c2ccccc2)c1C(=O)OCC(=O)Nc1cc(S(=O)(=O)N2CCOCC2)ccc1Cl the results were GSH bead fluor 12, PKD1 kinase inh -5, Avidin fluor 12, ABCG2 block 20, ABCB1 block 1 and L major viab 24.
For CCN1CCN(CCOc2ccc(Br)cc2C)CC1 the results were GSH bead fluor 26, PKD1 kinase inh 1, Avidin fluor 10, ABCG2 block 2, ABCB1 block 1 and L major viab 93*.
COc1ccccc1-n1cc(CN2CCN(CC=C(C)C)C(CCO)C2)cn1 (centres undefined) was read as Avidin fluor 6.
